Screening results (PubChem BioAssay)
PGC1a Ac signal = compounds raising PGC1a acetylation signal, primary screen, PGC1a modulator project, cell-based, U2OS, AlphaScreen, signal-increasing mode; overnight; activation, % at 15.6 µM; 0.21% of 350,000 active;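 active = every replicate reaching activation of at least 50%, whatever the mean replicate activation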;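 note: hits raise the AlphaScreen acetylation signal above neutral controls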
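System – flag-PGC1a/GCN5 U2OS cells · Quantity – 7000 U2OS cells per well · Signal – AlphaScreen proximity luminescence, anti-acetyl-lysine antibody · Schedule – overnight compound treatment, 37 °C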
The depositor's hits bear a star. Only a sample is shown.

SMILES | PGC1a Ac signal
Cc1cccc(C(=O)O/N=C/c2c(Cl)n(C)c3ccccc23)c1 | 1
O=c1cc(CSc2ccccn2)[nH]c(=O)[nH]1 | -44
CC(C)OC(=O)c1c(F)c(F)c(N2CCOCC2)c(F)c1F | -57
O=c1c2c3c(sc2n2cnnc2n1Cc1ccccc1)CN(Cc1ccccc1)CC3 | 73*
C/C(=N\Nc1nc(C)cc(=O)[nH]1)C1CC1 | -41
Cc1cc(C)n(CCc2nc3c4ccccc4n(CC#N)c(=O)n3n2)n1 | -41
O=C(Nc1ccc(F)cc1)C1CCCN1S(=O)(=O)c1cccc2nsnc12 (stereo not drawn) | -41
O=C(c1ccccc1)c1nn(-c2ccc(Cl)cc2)c(=O)cc1C(F)(F)F | 179*
Cn1nnnc1Sc1ncnc2scc(-c3ccc(C#N)cc3)c12 | 74*
CCc1ccc(-c2cn3nc(-c4ccccc4)cnc3n2)cc1 | -45
CCOC(=O)C1CCN(Cc2ccc(O)c3ncccc23)CC1 | 61*
CC(C)(C)c1ccc(-n2nc(C#N)c(Cl)cc2=O)cc1 | -82
Cn1ccc2cc(OCc3ccccc3)ccc21 | 54*
OC[C@H]1[C@@H](c2ccc(C#CC3CCCC3)cc2)[C@@H]2CN(CCC(F)(F)F)CCCCN12 | 60*
CS(=O)(=O)Nc1ccc2c(c1)[C@@H]1C[C@H](CC(=O)N3CCc4ccccc4C3)O[C@@H](CO)[C@@H]1O2 | -41
COc1cc(/C=N/NC(=O)c2ccc(O)cc2)ccc1OCC(=O)Nc1cccc([N+](=O)[O-])c1 | -52
COc1cc(CNC(=O)c2cc(-c3cc(C)cc(F)c3)n[nH]2)cc(OC)c1 | -45
CCN(CC)c1cc(Cl)nc(N)n1 | -43
Cc1ccc(/C(N)=N/OC(=O)c2ccco2)cc1 | 62*
CC1CCCN(Cc2c(O)ccc3c4c(c(=O)oc23)CCCC4)C1 (stereo not drawn) | -49
C[C@H]1CN([C@@H](C)CO)C(=O)c2cc(C3=CCCC3)cnc2O[C@@H]1CN(C)C(=O)c1cccnc1 | -53
Cc1nc2[nH]c(=O)c3c(n2n1)NC1=C(C(=O)CC(C)(C)C1)C3c1ccccc1 (stereo not drawn) | -84
CC(C)(C)C(=O)NC(C(N)=O)=C(Cl)Cl | 65*
O=C(Nc1cccc(OC(F)(F)F)c1)c1ccc(-c2cccnc2)c2ccoc12 | 59*
Cc1ccc(CC(=O)Nc2nccs2)cc1 | -51
SMILES | PGC1a Ac signal
Cc1ccccc1NC1=C/C(=N\S(=O)(=O)c2cccs2)c2ccccc2C1=O | -88
O=C1c2ccccc2C(=O)N1c1ccc(Cc2ccncc2)cc1 | -56
NC(=O)c1ccccc1NC(=O)/C=C/C(=O)O | 62*
CN(C)Cc1c(O)ccc2c1O/C(=C\C=C\c1ccccc1)C2=O | 79*
COc1ccccc1/C=C(/C(=O)OCC(=O)NCc1ccccc1)c1ccccc1 | -92
CCOCCCNC(=O)c1ccccc1SC | -46
CCOc1cc(/C=N/N=C(N)N)ccc1OCc1ccc(Cl)cc1 | -56
O=C(NCC1CC1)Nc1ccccc1F | -83
Cc1cccc(NC(=O)c2ccc([N+](=O)[O-])o2)n1 | 66*
COc1ccc2sc(C)[n+](C)c2c1 | -55
CCCNC(=O)Nc1ccc2c(c1)C(=O)N(C)C[C@H](OC)[C@H](C)CN(CC1CCCC1)[C@@H](C)CO2 | -44
C[C@H]1CN([C@@H](C)CO)C(=O)c2cc(C#Cc3ccccc3)cnc2O[C@@H]1CN(C)C(=O)c1ccccc1F | -46
CN(c1ncnc(N)c1[N+](=O)[O-])C1CCS(=O)(=O)C1 (stereo not drawn) | -58
CCOC(=O)c1c(C)n(C)c2ccc(OCC(O)Cn3nc(C)c(Br)c3C)cc12 (stereo not drawn) | 61*
Cc1cccc(OC2(c3ccccc3)OC(=O)c3ccccc32)c1C (stereo not drawn) | 91*
N#C/C(=C/c1ccc(OCc2ccc(C(=O)O)cc2)c(Br)c1)c1cccc(F)c1 | -96
O=C(NC(=S)Nc1cccc(Cl)c1N1CCCCC1)c1ccco1 | 104*
CC(=O)Nc1ccc(C(=O)OC2CCOC2=O)cc1 (stereo not drawn) | -47
Clc1ccccc1OCCCCN1CCCC1 | -42
O=C(Nc1ccccc1)C1=C(c2ccccc2)S(=O)(=O)CCS1(=O)=O | 104*
O=C(O)/C=C/c1cnc[nH]1 | -106
CCCCC(=O)NCCc1cc2c(OC)ccc(OC)c2[nH]c1=O | -44
N#Cc1ccccc1S(=O)(=O)N1CCN(Cc2cc3c(cc2Br)OCCO3)CC1 | 105*
CC1(C)CC(=O)C(C=NCC(N)=O)=C(O)C1 | -52
COc1ccc(-c2ccc(C3[C@@H]4CN(Cc5cc(OC)cc(OC)c5)C[C@H]3N4)cc2)cc1 (stereo partly drawn) | 121*
SMILES | PGC1a Ac signal
CC(C)NC(=O)N(C)C[C@H]1OCCCC[C@@H](C)Oc2ccc(NC(=O)Cc3ccccc3)cc2C(=O)N([C@@H](C)CO)C[C@H]1C | -55
CN1C(=O)c2ccccc2C(C(=O)O)C1c1cccc([N+](=O)[O-])c1 (stereo not drawn) | -44
C[C@@H]1CN([C@H](C)CO)C(=O)CCCn2cc(nn2)CO[C@@H]1CN(C)C(=O)NC1CCCC1 | -46
C[C@H](CO)N1C[C@H](C)[C@H](CN(C)Cc2ccc(C(=O)Nc3ccccc3N)cc2)Oc2c(NC(=O)c3ccncc3)cccc2C1=O | -52
CCCOc1ccccc1C1C(C(=O)OC)=CN(C(C)C)C=C1C(=O)OC | -92
Cn1nnnc1Sc1ncnc2scc(-c3ccc[nH]3)c12 | 91*
CCCNC(=O)COC(=O)c1ccccc1C(=O)c1ccc(Cl)c([N+](=O)[O-])c1 | 127*
CC1CC(C)(C)CC(=O)C1C(=O)c1ccccc1 (stereo not drawn) | -49
O=CNc1ccc2c(c1)Cc1cc([N+](=O)[O-])ccc1-2 | 54*
Cc1ccc(C)c(NC(=S)Nc2cccc3cnccc23)c1 | -51
CCOc1cc(CNC2CCCC2)cc(Cl)c1OCc1ccc(F)cc1 | -78
Cc1ccc(S(=O)(=O)N(C)C[C@H]2Oc3ccc(NC(=O)CCC(F)(F)F)cc3C(=O)N([C@H](C)CO)C[C@@H]2C)cc1 | -48
COc1ccc(CN(C)C[C@@H]2Oc3ccc(NS(=O)(=O)c4c(C)noc4C)cc3C(=O)N([C@@H](C)CO)C[C@@H]2C)cc1 | -56
CCN1CCN(Cc2ccc(NC(=O)c3ccc(C)c(NC(=O)c4c[nH]c5cc(C(F)(F)F)ccc5c4=O)c3)cc2C(F)(F)F)CC1 | -78
C[C@H](CO)N1C[C@H](C)[C@H](CN(C)Cc2ccncc2)OCc2cn(nn2)CCCC1=O | -59
Cc1ccc(NC(=S)c2ccncc2)cc1 | 66*
